Experimental data from ChEMBL document CHEMBL1156535, “Thiocarbamates as non-nucleoside HIV-1 reverse transcriptase inhibitors. Part 1: Parallel synthesis, molecular modelling and structure-activity relationship studies on O-[2-(hetero)arylethyl]-N-phenylthiocarbamates” (Bioorg Med Chem, 2008).
Activity calls are given as the source filed them. The rule behind the calls is not given here.

Key:
[1] = Cytotoxicity against human MT4 cells by MTT assay; assay type: cell-based
Procedure, shortened: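 Mock-infected MT-4 cells; viability by MTT method; CC50 taken as concentration reducing viability by 50%. Mean of three separate experiments, variation among triplicates under 10%.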

[2] = tested on: Human immunodeficiency virus 1; test: Antiretroviral activity against HIV1 in human MT4 cells assessed as reduction in virus-induced cytopathogenicity by MTT assay; assay type: functional, organism-based; settings: Human immunodeficiency virus 1, MT4
Procedure, shortened: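 MT-4 cells infected with HIV-1; MTT read-out of viability; EC50 taken as concentration giving 50% protection from virus-induced cytopathogenicity. Mean of three separate experiments, variation among triplicates under 10%.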

[3] = Selectivity index, ratio of CC50 for human MT4 cells to EC50 for HIV1; assay type: toxicity, cell-based; settings: read-out: Ratio CC50/EC50
[4] = tested on: Human immunodeficiency virus 1; test: Antiviral activity against HIV1 in human C8166 cells assessed as reduction of p24 antigen level; assay type: functional, organism-based; settings: Human immunodeficiency virus 1, C8166
Procedure, shortened: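 C8166 cultures infected with HIV-1; p24 antigen levels measured; EC90 taken as dose lowering p24 by 90%.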

[5] = tested on: HIV-1 Y181C mutant (Human immunodeficiency virus 1); test: Antiviral activity against HIV1 with reverse transcriptase Y181C mutation in human MT4 cells assessed as reduction of virus-induced cytopathogenicity by MTT assay; settings: Human immunodeficiency virus 1, MT4
[6] = tested on: HIV-1 K103N/Y181C mutant (Human immunodeficiency virus 1); test: Antiviral activity against HIV1 with reverse transcriptase K103N/Y181C mutation in human MT4 cells assessed as reduction of virus-induced cytopathogenicity by MTT assay; settings: for EC50: Human immunodeficiency virus 1, MT4

SMILES	CC50 [1] [µM]	EC50 [2] [µM]	selectivity ratio [3]	EC90 [4] [µM]	EC50 [5] [µM]	EC50 [6] [µM]	Activity [6]
Cc1ccc(NC(=S)OCCc2ccccn2)cc1Cl	59	0.7	84				
N#Cc1ccc(NC(=S)OCCc2ccccn2)cc1	45	0.2	225				
S=C(NCCc1ccccn1)Nc1ccc(Br)cn1 [TROVIRDINE]			3000	0.015			
S=C(Nc1ccccc1)OCCc1cccs1	> 100	14	> 7.1				
Cc1ccccc1NC(=S)OCCc1ccccn1	> 100	69	> 1.4				
CC(C)c1ccc(NC(=S)OCCc2ccccn2)cc1	45	> 45	< 1				
S=C(Nc1ccc(I)cc1)OCCc1ccccn1	34	0.5	68				
O=[N+]([O-])c1cccc(NC(=S)OCCc2ccccn2)c1	100	1.6	63		87	91	
CN(C)c1ccc(NC(=S)OCCc2ccccn2)cc1	60	> 60	< 1				
Cc1cccc(NC(=S)OCCc2ccccn2)c1	> 100	7.7	> 13				
FC(F)(F)c1cc(NC(=S)OCCc2ccccn2)ccc1Cl	42	5.5	7.6				
O=[N+]([O-])c1ccc(NC(=S)OCCc2ccccn2)cc1	> 100	0.7	> 143	0.8			
S=C(Nc1ccccc1)OCCc1ccccn1	> 100	7.4	> 14				
O=[N+]([O-])c1ccc(NC(=S)OCCc2ccncc2)cc1	> 100	> 100					
Fc1cccc(F)c1NC(=S)OCCc1ccccn1	> 100	38	> 2.6				
Fc1ccc(F)c(NC(=S)OCCc2ccccn2)c1	> 100	9	> 11				
O=[N+]([O-])c1ccc(NC(=S)OCCc2ccccc2)cc1	> 100	0.9	> 111				
S=C(Nc1cccc(Cl)c1)OCCc1ccccn1	47	1.4	34				
CCc1ccc(NC(=S)OCCc2ccccn2)cc1	44	10	4.4				
O=C1Nc2ccc(Cl)cc2[C@@](C#CC2CC2)(C(F)(F)F)O1 [EFAVIRENZ]					0.01	0.04	

SMILES	CC50 [1] [µM]	EC50 [2] [µM]	selectivity ratio [3]	EC90 [4] [µM]	EC50 [5] [µM]	EC50 [6] [µM]	Activity [6]
Fc1cccc(NC(=S)OCCc2ccccn2)c1	≥ 100	1.1	≥ 91				
S=C(Nc1ccc(Cl)cc1Cl)OCCc1ccccn1	> 100	2.9	> 34				
S=C(Nc1ccc(Cl)cc1)OCCc1ccccc1	> 100	0.5	> 200				
FC(F)(F)c1ccc(NC(=S)OCCc2ccccn2)cc1	50	13	3.8				
Cc1ccc(NC(=S)OCCc2ccncc2)cc1	> 100	63	> 1.6				
S=C(Nc1ccc(Cl)cc1)OCCc1ccncc1	70	> 70	< 1				
CC(=O)c1ccc(NC(=S)OCCc2ccccn2)cc1	≥ 100	> 100					
O=[N+]([O-])c1cc(NC(=S)OCCc2ccccn2)ccc1Cl	41	0.1	410				
Fc1ccc(NC(=S)OCCc2ccccn2)cc1	> 100	1.2	> 83				
COc1ccc(NC(=S)OCCc2ccccc2)cc1		17	2.1				
COc1ccc(NC(=S)OCCc2ccccn2)cc1	48	5.6	8.6				
Cc1ccc(NC(=S)OCCc2ccccn2)cc1	75	1.7	44				
S=C(Nc1ccccc1Cl)OCCc1ccccn1	> 100	43	> 2.3				
COc1ccc(NC(=S)OCCc2ccncc2)cc1	59	> 59	< 1				
S=C(Nc1ccc(Cl)cc1)OCCc1ccccn1	52	0.1	520				
Cc1ccc(NC(=S)OCCc2ccccc2)cc1	> 100	4.3	> 23				
S=C(Nc1ccc(Br)cc1)OCCc1ccccn1	37	0.2	185		20		inactive
S=C(Nc1ccccc1)OCCc1ccccc1		6	17				
Fc1cc(F)cc(NC(=S)OCCc2ccccn2)c1	> 100	9	> 11				
S=C(Nc1ccc(Cl)c(Cl)c1)OCCc1ccccn1	40	0.2	200				
